Assay results reported in PMC11390321 (Cancer chemotherapy and pharmacology, 2024).

Columns and labels:
[1] = Dose linearity study: single IV dose PK, noncompartmental analysis; type: in vivo, female BALB/c mice; conditions: for β, slope of Ln(AUC0-∞) versus Ln(dose): 2–60 mg/kg IV, power model; for AUC(0-inf) / Cmax / Tmax / Vd / half-life / AUC(0-t) / clearance: female, BALB/c, mouse, iv; for AUC(0-inf) / Cmax / Tmax / Vd / half-life / AUC(0-t) / clearance / AUC0-t/dose / AUC0-∞ /dose / AUC0–360/dose / AUCextrap / Cmax/dose / Tlast: plasma; for clearance: CL; for AUC extrapolated beyond 24 h in tissues: tissues with a quantifiable 24 h sample; for 0–24 h feces / 0–24 h urine: unchanged drug
Procedure, shortened: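 Single ~30 s tail-vein bolus of test compound in 12% captisol (pH 4, acetic acid), 2.0, 6.0, 20 or 60 mg/kg, female BALB/c mice 5–7 weeks old, N=3 per time point. Plasma and tissues taken 5–1,440 min; pooled 24 h urine/feces from metabolic cages. LC-MS/MS with [D7] internal standard. NCA, Bailer AUC. Dose linearity via slope of Ln AUC0-∞ versus Ln dose against β=1.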

[2] = test system: P-glycoprotein (P-gp/Mdr1); conditions: on the BBB; cited from earlier work

CNCc1ccc(-c2cc(-c3nc(-c4ccc(S(=O)(=O)C(C)C)cc4)cnc3N)on2)cc1 [berzosertib]
β, slope of Ln(AUC0-∞) versus Ln(dose) ([1]; Brain): 1.17 (95% CI: 0.786 – 1.56) | β, slope of Ln(AUC0-∞) versus Ln(dose) ([1]; Kidney): 1.35 (95% CI: 0.960 – 1.73) | β, slope of Ln(AUC0-∞) versus Ln(dose) ([1]; Lung): 1.30 (95% CI: 0.804 – 1.79) | unchanged drug recovered in feces ([1]; across all groups (2–60 mg/kg IV), 0–24 h): < 4% | increase in volume of distribution (Vd) ([1]; between 2 and 60 mg/kg IV): more than 3 fold | AUC(0-inf) ([1]; 2 mg/kg): 867 ng·h/mL | Cmax ([1]; 2 mg/kg): 1480 ng/mL | Tmax ([1]; 2 mg/kg): 5 min | Vd ([1]; 2 mg/kg): 8.49 L/kg | half-life ([1]; 2 mg/kg): 2.55 h | AUC(0-t) ([1]; 2 mg/kg, AUC0-t, 2.0 mg/kg IV): 765 ng·h/mL | AUC(0-t) ([1]; 2 mg/kg, AUC0–360, plasma, 2.0 mg/kg IV): 765 ng·h/mL | AUC(0-inf) ([1]; 6 mg/kg): 2450 ng·h/mL | Cmax ([1]; 6 mg/kg): 3470 ng/mL | Tmax ([1]; 6 mg/kg): 5 min | Vd ([1]; 6 mg/kg): 9.63 L/kg | half-life ([1]; 6 mg/kg): 2.73 h | AUC(0-t) ([1]; 6 mg/kg, AUC0-t, 6.0 mg/kg IV): 2100 ng·h/mL | AUC(0-t) ([1]; 6 mg/kg, AUC0–360, plasma, 6.0 mg/kg IV): 2100 ng·h/mL | AUC(0-inf) ([1]; 20 mg/kg): 10200 ng·h/mL | Cmax ([1]; 20 mg/kg): 10200 ng/mL | Tmax ([1]; 20 mg/kg): 5 min | Vd ([1]; 20 mg/kg): 11.9 L/kg | half-life ([1]; 20 mg/kg): 4.22 h | AUC(0-t) ([1]; 20 mg/kg, AUC0-t, 20 mg/kg IV): 10100 ng·h/mL | AUC(0-t) ([1]; 20 mg/kg, AUC0–360, plasma, 20 mg/kg IV): 7070 ng·h/mL | clearance ([1]; 20 mg/kg, calculated using AUC0-∞, 20 mg/kg IV): 32.6 mL/min/kg | clearance ([1]; 20 mg/kg, calculated using AUC0–360, 20 mg/kg IV): 47.2 mL/min/kg | AUC(0-inf) ([1]; 60 mg/kg): 35400 ng·h/mL | Cmax ([1]; 60 mg/kg): 21200 ng/mL | Tmax ([1]; 60 mg/kg): 5 min | Vd ([1]; 60 mg/kg): 25.6 L/kg | half-life ([1]; 60 mg/kg): 10.5 h | AUC(0-t) ([1]; 60 mg/kg, AUC0-t, 60 mg/kg IV): 29400 ng·h/mL | AUC(0-t) ([1]; 60 mg/kg, AUC0–360, plasma, 60 mg/kg IV): 15500 ng·h/mL | AUC0-t/dose ([1]; 2.0 mg/kg IV): 23.0 | AUC0-∞ /dose ([1]; 2.0 mg/kg IV): 26.0 | AUC0–360/dose ([1]; 2.0 mg/kg IV): 23.0 | AUCextrap ([1]; 2.0 mg/kg IV): 11.7% | Cmax/dose ([1]; 2.0 mg/kg IV): 0.738 | Tlast ([1]; 2.0 mg/kg IV): 360 min | AUC0-t/dose ([1]; 6.0 mg/kg IV): 21.1 | AUC0-∞ /dose ([1]; 6.0 mg/kg IV): 24.6 | AUC0–360/dose ([1]; 6.0 mg/kg IV): 21.1 | AUCextrap ([1]; 6.0 mg/kg IV): 14.2% | Cmax/dose ([1]; 6.0 mg/kg IV): 0.578 | Tlast ([1]; 6.0 mg/kg IV): 360 min | AUC0-t/dose ([1]; 20 mg/kg IV): 30.3 | AUC0-∞ /dose ([1]; 20 mg/kg IV): 30.7 | AUC0–360/dose ([1]; 20 mg/kg IV): 21.2 | AUCextrap ([1]; 20 mg/kg IV): 1.39% | Cmax/dose ([1]; 20 mg/kg IV): 0.512 | AUC0-t/dose ([1]; 60 mg/kg IV): 29.4 | AUC0-∞ /dose ([1]; 60 mg/kg IV): 35.4 | AUC0–360/dose ([1]; 60 mg/kg IV): 15.5 | AUCextrap ([1]; 60 mg/kg IV): 17.0% | Cmax/dose ([1]; 60 mg/kg IV): 0.353 | AUC extrapolated beyond 24 h in tissues ([1]; 60 mg/kg): > 20% | AUC extrapolated beyond 24 h in tissues ([1]; 2, 6 and 20 mg/kg groups): < 3% | 0–24 h feces ([1]; 2.0 mg/kg IV): 1.78 % dose | 0–24 h urine ([1]; 2.0 mg/kg IV): 40.6 % dose | 0–24 h feces ([1]; 6.0 mg/kg IV): 3.41 % dose | 0–24 h urine ([1]; 6.0 mg/kg IV): 49.2 % dose | 0–24 h feces ([1]; 20 mg/kg IV): 1.48 % dose | 0–24 h urine ([1]; 20 mg/kg IV): 55.8 % dose | 0–24 h feces ([1]; 60 mg/kg IV): 2.02 % dose | 0–24 h urine ([1]; 60 mg/kg IV, 60 mg/kg): 28 % dose | efflux transporter substrate [2]: substrate
